Laboratory results as given in ChEMBL document CHEMBL1124818, “Synthesis and cardiac electrophysiological activity of aryl-substituted derivatives of the class III antiarrhythmic agent sematilide. Potential class I/III agents” (J Med Chem, 1990).
“And” between values parts separate entries of the source, which are not always exact repeats. Equal entries are not always repeated.

What was measured:
Canis familiaris [1] = organism: Canis familiaris; assay: Duration of action potential was determined in vitro in Canine Purkinje fibers at 0.1 uM concentration.; format: functional, Canis lupus familiaris, Purkinje fiber
Procedure, shortened: (§1)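 Microelectrode recording in Purkinje fibers; action potential duration at 95% repolarization measured at each test concentration and expressed as percent change from control, mean ± SEM over the stated number of experiments.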

[2] = Percent change from control value for Vmax at 100 uM of the compound.
Procedure, shortened: (§2)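 Microelectrode recording in Purkinje fibers; maximal depolarization rate (Vmax) measured at each test concentration, given as percent change from control, mean ± SEM; n per concentration may differ from APD experiments.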

Canis familiaris [3] = organism: Canis familiaris; assay: Duration of action potential was determined in vitro in Canine Purkinje fibers at 30 uM concentration.; format: functional, Canis lupus familiaris, Purkinje fiber; procedure, shortened: as §1
[4] = Percent change from control value for Vmax at 30 uM of the compound.; procedure, shortened: as §2
Canis familiaris [5] = organism: Canis familiaris; assay: Duration of action potential was determined in vitro in Canine Purkinje fibers at 100 uM concentration.; format: functional, Canis lupus familiaris, Purkinje fiber; procedure, shortened: as §1
[6] = Percent change from control value for Vmax at 10 uM of the compound.; procedure, shortened: as §2
Cavia porcellus [7] = assay: Percent change in the mean time to first Ouabain-induced arrhythmia was determined in Guinea pig at a dose of 10 mg/kg; format: functional
Procedure, shortened: (§3)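 Anesthetized guinea pigs, tracheal cannulation with room-air respiration, right jugular cannulated; 5 min equilibration, test agent intravenous, then 10 min later ouabain 40 μg/kg iv bolus plus 10 μg/kg/min infusion until arrhythmia. Percent change in mean time to first arrhythmia (n = 4-6) versus vehicle control (n = 3-4).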

Canis familiaris [8] = organism: Canis familiaris; assay: Duration of action potential was determined in vitro in Canine Purkinje fibers at 1 uM concentration.; format: functional, Canis lupus familiaris, Purkinje fiber; procedure, shortened: as §1
Canis familiaris [9] = organism: Canis familiaris; assay: Duration of action potential was determined in vitro in Canine Purkinje fibers at 10 uM concentration.; format: functional, Canis lupus familiaris, Purkinje fiber; procedure, shortened: as §1
[10] = Percent change from control value for Vmax at 0.1 uM of the compound.; procedure, shortened: as §2
[11] = Percent change from control value for Vmax at 1 uM of the compound.; procedure, shortened: as §2
Canis familiaris [12] = organism: Canis familiaris; assay: Duration of action potential in vitro against Canine Purkinje fibers; at 10 uM concentration.; format: functional, Canis lupus familiaris, Purkinje fiber; procedure, shortened: as §1
[13] = Percent change from control value for Vmax at 3 uM of the compound.; procedure, shortened: as §2
Canis familiaris [14] = assay: Antiarrhythmic efficacy in vivo against PES model; format: functional; details: Canis lupus familiaris, Heart
Procedure, shortened: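 Conscious dogs 3-8 days after occlusion/reperfusion infarction (Karagueuzian method); programmed electrical stimulation induced two control arrhythmias before dosing, VF ended by DC countershock and sustained VT by burst pacing. After intravenous drug, reinduction attempted; efficacy counted when SVT/VF not inducible; per-dog effective dose recorded, non-responders to cumulative 10 mg/kg unless noted.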

Canis familiaris [15] = organism: Canis familiaris; assay: Duration of action potential in vitro against Canine Purkinje fibers; at 3 uM concentration; format: functional, Canis lupus familiaris, Purkinje fiber; procedure, shortened: as §1
Cavia porcellus [16] = assay: Percent change in the mean time to first Ouabain-induced arrhythmia was determined in Guinea pig at a dose of 3 mg/kg; format: functional; procedure, shortened: as §3
Canis familiaris [17] = assay: Antiarrhythmic efficacy in vivo against Harris model; format: functional; details: Canis lupus familiaris, Heart
Procedure, shortened: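 Conscious dogs studied 24 h after two-stage coronary occlusion infarction (Harris method), when ectopy exceeds 75%; test agent given intravenously. Efficacy counted as >30% decrease in ectopy; per-dog effective dose recorded, non-responders given cumulative 10 mg/kg unless otherwise noted.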

Canis familiaris [18] = organism: Canis familiaris; assay: Duration of action potential in vitro against Canine Purkinje fibers; at 1 uM concentration; format: functional, Canis lupus familiaris, Purkinje fiber; procedure, shortened: as §1
Canis familiaris [19] = organism: Canis familiaris; assay: Duration of action potential in vitro against Canine Purkinje fibers, at 10 uM concentration.; format: functional, Canis lupus familiaris, Purkinje fiber; procedure, shortened: as §1
Canis familiaris [20] = organism: Canis familiaris; assay: Duration of action potential in vitro against Canine Purkinje fibers; at 100 uM concentration.; format: functional, Canis lupus familiaris, Purkinje fiber; procedure, shortened: as §1
Canis familiaris [21] = organism: Canis familiaris; assay: Duration of action potential in vitro against Canine Purkinje fibers, at 30 uM concentration.; format: functional, Canis lupus familiaris, Purkinje fiber; procedure, shortened: as §1
[22] = Percent change from control value for Vmax at 10 uM of the compound; procedure, shortened: as §2
[23] = Percent change from control value for Vmax at 1 uM of the compound; procedure, shortened: as §2
[24] = Percent change from control value for Vmax at 0.1 uM of the compound; procedure, shortened: as §2
[25] = Percent change from control value for Vmax at 30 uM of the compound; procedure, shortened: as §2
Canis familiaris [26] = organism: Canis familiaris; assay: Duration of action potential was determined in vitro in Canine Purkinje fibers at 1 uM concentration; format: functional, Canis lupus familiaris, Purkinje fiber; procedure, shortened: as §1
Canis familiaris [27] = organism: Canis familiaris; assay: Duration of action potential was determined in vitro in Canine Purkinje fibers at 30 uM concentration; format: functional, Canis lupus familiaris, Purkinje fiber; procedure, shortened: as §1
Canis familiaris [28] = organism: Canis familiaris; assay: Duration of action potential was determined in vitro in Canine Purkinje fibers at 10 uM concentration; format: functional, Canis lupus familiaris, Purkinje fiber; procedure, shortened: as §1
Canis familiaris [29] = organism: Canis familiaris; assay: Duration of action potential was determined in vitro in Canine Purkinje fibers at 0.1 uM concentration; format: functional, Canis lupus familiaris, Purkinje fiber; procedure, shortened: as §1
Cavia porcellus [30] = assay: Percent change in the mean time to first Ouabain-induced arrhythmia was determined in Guinea pig at 10 mg/kg dose; format: functional; procedure, shortened: as §3
Canis familiaris [31] = organism: Canis familiaris; assay: Duration of action potential in vitro against Canine Purkinje fibers; at 30 uM concentration.; format: functional, Canis lupus familiaris, Purkinje fiber; procedure, shortened: as §1
Canis familiaris [32] = organism: Canis familiaris; assay: Duration of action potential in vitro against Canine Purkinje fibers, at 3 uM concentration.; format: functional, Canis lupus familiaris, Purkinje fiber; procedure, shortened: as §1
Canis familiaris [33] = organism: Canis familiaris; assay: Duration of action potential in vitro against Canine Purkinje fibers, at 100 uM concentration.; format: functional, Canis lupus familiaris, Purkinje fiber; procedure, shortened: as §1

Row | SMILES | Delta APD95 (Canis familiaris [1]) | Delta APD95 (Canis familiaris [3]) | Delta Vmax [4] | Delta Vmax [6] | Change (Cavia porcellus [7]; dose 10 mg/kg) | Delta APD95 (Canis familiaris [8]) | Delta APD95 (Canis familiaris [9]) | Delta Vmax [10] | Delta Vmax [11] | ED50 (Canis familiaris [14]) | Delta APD95 (Canis familiaris [18]) | also measured
1 | CCN(CC)CCN(C(=O)c1ccc(NS(C)(=O)=O)cc1)c1ccccc1.Cl | 4% | 38% | -20% | -12% | -9% | 18% | 52% | -4% | -3% | – | – | Delta Vmax [2]: -39%; Delta APD95 (Canis familiaris [5]): 45%
2 | CCN(CC)CCN(C(=O)c1ccc(NS(C)(=O)=O)cc1)c1ccc(OC)cc1.O=C(O)/C=C/C(=O)O | 8% | 66% | -8% | -3% | 15% | 35% | 82% | 0% | -3% | – | – | –
3 | O=C(NCC1CCCCN1)c1cc(OCC(F)(F)F)ccc1OCC(F)(F)F (stereo not given) [FLECAINIDE] | -3% | – | – | -30% | – | – | – | 2% | -6% | 1 mg/kg | -15% | Delta APD95 (Canis familiaris [12]): -47%; Delta Vmax [13]: -11%; Delta APD95 (Canis familiaris [15]): -35%; Change (Cavia porcellus [16]): 51%; ED50 (Canis familiaris [17]): 1 mg/kg
4 | CCN(CC)CC(NC(=O)c1ccc(NS(C)(=O)=O)cc1)c1cccc2ccccc12 (stereo not given) | 14% | – | – | – | – | – | – | -3% | -20% | 1 mg/kg | 10% | Change (Cavia porcellus [7]; dose 3 mg/kg, in the assay text read “3 mg/kg” for “10 mg/kg”): 70%; Delta APD95 (Canis familiaris [19]): -14%; ED50 (Canis familiaris [17]): 2 mg/kg
5 | CCN(CC)CCN(C(=O)c1ccc(NS(C)(=O)=O)cc1)c1c(C(C)C)cccc1C(C)C.Cl | – | – | – | -11% | – | 21% | 22% | – | 1% | 1 mg/kg | – | Change (Cavia porcellus [16]): 22%; ED50 (Canis familiaris [17]): 10 mg/kg
6 | CCN(CC)CCN(C(=O)c1ccc(NS(C)(=O)=O)cc1)c1cccc2ccccc12.Cl | 10% | – | -16% | -13% | -25% | – | – | 2% | -5% | 1 mg/kg | 51% | Delta APD95 (Canis familiaris [20]): 26%; Delta Vmax [2]: -42%; Delta APD95 (Canis familiaris [12]): 64% and 37%; Change (Cavia porcellus [16]): 8%
7 | CCN(CC)C(CNC(=O)c1ccc(NS(C)(=O)=O)cc1)c1cccc2ccccc12 (stereo not given) | 4% | – | -7% | -4% | 0% | – | – | 1% | -2% | – | 29% | Delta APD95 (Canis familiaris [21]): 29%; Delta APD95 (Canis familiaris [19]): 34%
8 | CCN(CC)CCN(C(=O)c1ccc(NS(C)(=O)=O)cc1)c1ccc(NS(C)(=O)=O)cc1 | – | – | – | – | 22% | – | – | – | – | – | – | Delta Vmax [22]: -3%; Delta Vmax [23]: -2%; Delta Vmax [24]: -4%; Delta Vmax [25]: -6%; Delta APD95 (Canis familiaris [26]): 10%; Delta APD95 (Canis familiaris [27]): 40%; Delta APD95 (Canis familiaris [28]): 30%; Delta APD95 (Canis familiaris [29]): 7%
9 | CCN(CC)CC(=O)Nc1c(C)cccc1C [LIDOCAINE] | – | – | – | 1% | 30% | -7% | -25% | – | 2% | – | – | –
10 | C=C[C@H]1CN2CC[C@H]1C[C@@H]2[C@@H](O)c1ccnc2ccc(OC)cc12 [QUINIDINE] | 2% | -17% | -23% | – | – | 4% | -4% | 0% | -1% | 1 mg/kg | – | Delta APD95 (Canis familiaris [5]): -14%; ED50 (Canis familiaris [17]): 10 mg/kg; Change (Cavia porcellus [30]): 28%
11 | CCN(CC)C(CNC(=O)c1ccc(NS(C)(=O)=O)cc1)c1ccccc1 (stereo not given) | 11% | – | -15% | -12% | -13% | – | – | -4% | -4% | – | 40% | Delta APD95 (Canis familiaris [21]): 52%; Delta APD95 (Canis familiaris [19]): 46%
12 | CCc1ccc(N(CCN(CC)CC)C(=O)c2ccc(NS(C)(=O)=O)cc2)cc1.Cl | 12% | 62% | -6% | 4% | 20% | 51% | 70% | 5% | 8% | – | – | –
13 | CCN(CC)CC(NC(=O)c1ccc(NS(C)(=O)=O)cc1)c1ccccc1.Cl (stereo not given) | 4% | – | -34% | -13% | 61% | – | – | 6% | -2% | – | 21% | Delta APD95 (Canis familiaris [20]): -20%; Delta Vmax [2]: -76%; Delta APD95 (Canis familiaris [12]): -2%; Delta APD95 (Canis familiaris [31]): -12%
14 | CCN(CC)CCNC(=O)c1ccc(NS(C)(=O)=O)cc1 [SEMATILIDE] | 0% | – | – | 0% | – | – | – | 2% | 0% | 1 mg/kg | 6% | Delta Vmax [2]: 0%; Delta APD95 (Canis familiaris [32]): 14%; Delta APD95 (Canis familiaris [21]): 51%; Delta APD95 (Canis familiaris [33]): 66%; Delta APD95 (Canis familiaris [19]): 33%
15 | CCN(CC)CCN(C(=O)c1ccc(NS(C)(=O)=O)cc1)c1c(C)cccc1C.Cl | 7% | 40% | -6% | -3% | -8% | 10% | 30% | -4% | -2% | – | – | –
16 | CCN(CC)CCN(C(=O)c1ccc(NS(C)(=O)=O)cc1)c1ccc(Cl)cc1 | 9% | 60% | -20% | -8% | 18% | 34% | 64% | 3% | 2% | – | – | –
